# How the values were obtained:
# Format in all cases: functional
# [1] = system: Pseudomonas aeruginosa; test: Antimicrobial activity against metallo-beta-lactamase-negative Pseudomonas aeruginosa isolate PA494 in presence of Tazobactam
# [2] = system: Pseudomonas aeruginosa; test: Antimicrobial activity against Pseudomonas aeruginosa isolate PA462 expressing VIM-2 beta-lactamase in presence of Tazobactam
# [3] = system: Pseudomonas aeruginosa; test: Antimicrobial activity against metallo-beta-lactamase-negative Pseudomonas aeruginosa isolate PA509 in presence of Tazobactam
# [4] = system: Pseudomonas aeruginosa; test: Antimicrobial activity against Pseudomonas aeruginosa isolate PA477 expressing VIM-2 beta-lactamase
# [5] = system: Pseudomonas aeruginosa; test: Antimicrobial activity against Pseudomonas aeruginosa isolate PA469 expressing VIM-2 beta-lactamase
# [6] = system: Pseudomonas aeruginosa; test: Antimicrobial activity against Pseudomonas aeruginosa isolate PA510 expressing VIM-2 beta-lactamase
# [7] = system: Pseudomonas aeruginosa; test: Antimicrobial activity against metallo-beta-lactamase-negative Pseudomonas aeruginosa isolate PA459
# Summary of the method: (§1)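 MBL-negative clinical P. aeruginosa isolates with reduced imipenem susceptibility, collected at the study hospital, some from cystic fibrosis patients. Species identity was confirmed by automated Gram-negative identification card. MIC was read in μg/ml.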
# [8] = system: Pseudomonas aeruginosa; test: Antimicrobial activity against metallo-beta-lactamase-negative Pseudomonas aeruginosa isolate PA509
# [9] = system: Pseudomonas aeruginosa; test: Antimicrobial activity against metallo-beta-lactamase-negative Pseudomonas aeruginosa isolate PA479 in presence of Tazobactam
# [10] = system: Pseudomonas aeruginosa; test: Antimicrobial activity against metallo-beta-lactamase-negative Pseudomonas aeruginosa isolate PA459 in presence of Tazobactam
# [11] = system: Pseudomonas aeruginosa; test: Antimicrobial activity against Pseudomonas aeruginosa isolate PA481 expressing VIM-2 beta-lactamase
# [12] = system: Pseudomonas aeruginosa; test: Antimicrobial activity against Pseudomonas aeruginosa isolate PA481 expressing VIM-2 beta-lactamase in presence of Tazobactam
# [13] = system: Pseudomonas aeruginosa; test: Antimicrobial activity against metallo-beta-lactamase-negative Pseudomonas aeruginosa isolate PA507; summary of the method: as §1
# [14] = system: Pseudomonas aeruginosa; test: Antimicrobial activity against metallo-beta-lactamase-negative Pseudomonas aeruginosa isolate PA460
# [15] = system: Pseudomonas aeruginosa; test: Antimicrobial activity against Pseudomonas aeruginosa isolate PA477 expressing VIM-2 beta-lactamase in presence of Tazobactam
# [16] = system: Pseudomonas aeruginosa; test: Antimicrobial activity against metallo-beta-lactamase-negative Pseudomonas aeruginosa isolate PA479
# [17] = system: Pseudomonas aeruginosa; test: Antimicrobial activity against metallo-beta-lactamase-negative Pseudomonas aeruginosa isolate PA494
# [18] = system: Pseudomonas aeruginosa; test: Antimicrobial activity against Pseudomonas aeruginosa isolate PA469 expressing VIM-2 beta-lactamase in presence of Tazobactam
# [19] = system: Pseudomonas aeruginosa; test: Antimicrobial activity against metallo-beta-lactamase-negative Pseudomonas aeruginosa isolate PA460 in presence of Tazobactam
# [20] = system: Pseudomonas aeruginosa; test: Antimicrobial activity against metallo-beta-lactamase-negative Pseudomonas aeruginosa isolate PA507 in presence of Tazobactam
# [21] = system: Pseudomonas aeruginosa; test: Antimicrobial activity against Pseudomonas aeruginosa isolate PA399 expressing VIM-2 beta-lactamase in presence of Tazobactam
# [22] = system: Pseudomonas aeruginosa; test: Antimicrobial activity against Pseudomonas aeruginosa isolate PA465 expressing VIM-2 beta-lactamase
# [23] = system: Pseudomonas aeruginosa; test: Antimicrobial activity against Pseudomonas aeruginosa isolate PA510 expressing VIM-2 beta-lactamase in presence of Tazobactam
# [24] = system: Pseudomonas aeruginosa; test: Antimicrobial activity against Pseudomonas aeruginosa isolate PA399 expressing VIM-2 beta-lactamase
# [25] = system: Pseudomonas aeruginosa; test: Antimicrobial activity against Pseudomonas aeruginosa isolate PA500 expressing VIM-1 beta-lactamase in presence of Tazobactam
# [26] = system: Pseudomonas aeruginosa; test: Antimicrobial activity against Pseudomonas aeruginosa isolate PA475 expressing VIM-2 beta-lactamase
# [27] = system: Pseudomonas aeruginosa; test: Antimicrobial activity against metallo-beta-lactamase-negative Pseudomonas aeruginosa isolate PA483
# [28] = system: Pseudomonas aeruginosa; test: Antimicrobial activity against Pseudomonas aeruginosa isolate PA475 expressing VIM-2 beta-lactamase in presence of Tazobactam
# [29] = system: Pseudomonas aeruginosa; test: Antimicrobial activity against Pseudomonas aeruginosa isolate PA465 expressing VIM-2 beta-lactamase in presence of Tazobactam
# [30] = system: Pseudomonas aeruginosa; test: Antimicrobial activity against Pseudomonas aeruginosa isolate PA462 expressing VIM-2 beta-lactamase
# [31] = system: Pseudomonas aeruginosa; test: Antimicrobial activity against Pseudomonas aeruginosa isolate PA500 expressing VIM-1 beta-lactamase
# [32] = system: Pseudomonas aeruginosa; test: Antimicrobial activity against metallo-beta-lactamase-negative Pseudomonas aeruginosa isolate PA483 in presence of Tazobactam
compound,measurement,setting,value
CCN1CCN(C(=O)N[C@@H](C(=O)N[C@@H]2C(=O)N3[C@@H]2SC(C)(C)[C@@H]3C(=O)O)c2ccccc2)C(=O)C1=O [PIPERACILLIN],MIC,[1],≥ 128 µg/mL
same,MIC,[2],≥ 128 µg/mL
same,MIC,[3],≥ 128 µg/mL
same,MIC,[4],≥ 128 µg/mL
same,MIC,[5],≥ 128 µg/mL
same,MIC,[6],≥ 128 µg/mL
same,MIC,[7],≥ 128 µg/mL
same,MIC,[8],≥ 128 µg/mL
same,MIC,[9],≥ 128 µg/mL
same,MIC,[10],≥ 128 µg/mL
same,MIC,[11],≥ 128 µg/mL
same,MIC,[12],≥ 128 µg/mL
same,MIC,[13],≥ 128 µg/mL
same,MIC,[14],≥ 128 µg/mL
same,MIC,[15],≥ 128 µg/mL
same,MIC,[16],≥ 128 µg/mL
same,MIC,[17],≥ 128 µg/mL
same,MIC,[18],≥ 128 µg/mL
same,MIC,[19],≥ 128 µg/mL
same,MIC,[20],≥ 128 µg/mL
same,MIC,[21],≥ 128 µg/mL
same,MIC,[22],≥ 128 µg/mL
same,MIC,[23],≥ 128 µg/mL
same,MIC,[24],≥ 128 µg/mL
same,MIC,[25],≥ 128 µg/mL
same,MIC,[26],≥ 128 µg/mL
same,MIC,[27],≥ 128 µg/mL
same,MIC,[28],≥ 128 µg/mL
same,MIC,[29],64 µg/mL
same,MIC,[30],≥ 128 µg/mL
same,MIC,[31],≥ 128 µg/mL
same,MIC,[32],≥ 128 µg/mL
